# A selection: hits, their analogues and other compounds. The true share with any hit is near 3.5%.
# RGS4 act: RGS4 potentiation or activation. hit rate 0.92% among 310,000. HEK293 M3R/inducible RGS4, carbachol calcium flux Fluo4; stronger effect = lower value. AID 463111. B-score at 10 µM;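 active = B-score of the integrated calcium signal more than 4 SD below the library mean, with starting fluorescence not abnormally high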;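 also: negative B-score means reduced calcium response which marks RGS4 activation or potentiation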
#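 Reagent: ECmax carbachol challenge; Test system: M3R-expressing HEK293 line, RGS4 induced by doxycycline; Schedule: overnight RGS4 induction, 30 min dye load 37 °C, 20 min compound RT; Detection: calcium dye Fluo4 fluorescence; Read-out: Agonist-evoked peak-minus-minimum fluorescence over baseline, integrated ratio, B score.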
# MrgX1 antag: blocks BAM8-22 activation of human MrgX1 receptor; MRGX1-HEK293 calcium flux, Fluo-4, BAM8-22 antagonism; stronger effect = lower value; B-score at 10 µM; hit rate 1.3% among 310,000; AID 588676;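 active = calcium-response B-score plate-corrected more than 3 library SD below zero, starting fluorescence within 5 deviations, no agonist response on first addition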;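 also: peak minus trough fluorescence over baseline after final BAM8-22 challenge near maximal dose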
# Target sequence (Q96LB2 whole entry, looked up): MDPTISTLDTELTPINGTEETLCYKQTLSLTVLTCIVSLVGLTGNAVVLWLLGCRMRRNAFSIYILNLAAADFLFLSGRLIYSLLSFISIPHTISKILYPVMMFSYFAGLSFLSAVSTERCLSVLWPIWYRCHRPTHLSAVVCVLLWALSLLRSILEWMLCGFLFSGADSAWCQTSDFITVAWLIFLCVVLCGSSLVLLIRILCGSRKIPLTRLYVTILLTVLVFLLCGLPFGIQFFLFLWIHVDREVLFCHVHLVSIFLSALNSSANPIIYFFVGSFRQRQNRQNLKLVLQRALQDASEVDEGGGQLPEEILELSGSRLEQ
# RGS4 inh: inhibitors of human RGS4; P49798; HEK293 M3R/RGS4 inducible, Fluo-4 calcium flux; stronger effect = higher value; triggered by carbachol at its EC20; B-score at 10 µM; hit rate 0.45% among 310,000; AID 463165;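 active = B-score, a plate-corrected calcium signal, over three deviations above library mean, with baseline fluorescence within five deviations of library mean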;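 also: RGS4 expression induced by doxycycline in cells with stable M3 receptor; B-score is computed from the integrated fluorescence ratio over baseline after carbachol; higher B-score means a larger calcium signal and so more RGS4 inhibition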
# Target sequence (P49798 whole entry, looked up): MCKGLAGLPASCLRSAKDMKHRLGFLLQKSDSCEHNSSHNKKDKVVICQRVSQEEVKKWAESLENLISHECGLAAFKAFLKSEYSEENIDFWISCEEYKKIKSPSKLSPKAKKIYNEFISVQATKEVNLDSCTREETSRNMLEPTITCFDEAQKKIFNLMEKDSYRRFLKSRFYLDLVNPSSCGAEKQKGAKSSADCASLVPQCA
# MrgX1 agonist: agonists of human MrgX1 receptor. MrgX1-HEK293 cells, Fluo-4 calcium fluorescence, agonist mode; stronger effect = higher value. B-score at 10 µM. hit rate 0.44% among 310,000;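 active = calcium response B-score plate-corrected fluorescence ratio at least 3 library SD, with starting fluorescence B-score inside 5 SD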
#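 Material: HEK293 cells stably expressing human MrgX1 receptor | Quantity: 15,000 cells per well | Times: Cells plated overnight, dye loaded 0.5 h 37 °C, 0.5 h room temperature | Measured by: Kinetic Fluo-4 NW fluorescence of intracellular calcium | Control set: Positive and negative controls per plate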
# MrgX1 allo act: allosterically activates human MrgX1 receptor signaling; hit rate 0.63% among 310,000; Q96LB2; AID 588675; B-score at 10 µM; MrgX1-HEK293, Fluo-4 calcium flux, FDSS; stronger effect = higher value;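 active = plate-corrected calcium response at least 3 library SD above typical, normal starting fluorescence, not activating the receptor alone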;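 also: compound read alongside a low EC10 to EC30 dose of BAM8-22 agonist; peak minus trough fluorescence over baseline measured at the second addition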
# MrgX1 allo conf: reconfirmed allosteric activator of human MrgX1 receptor; shares compounds with MrgX1 allo act; MrgX1-HEK293, Fluo-4 calcium fluorescence, FDSS; activation (ratio percentage), % at 10 µM; hit rate 13% among 1,200; AID 602413;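 active = ratio at least 3 SD above the weak peptide control, stable starting fluorescence, no direct agonism earlier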;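 also: compound followed by low BAM8-22 agonist challenge near EC20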
# HEK293 Ca flux: activity in parental HEK293 cells lacking MrgX1. AID 624111. shares compounds with MrgX1 antag. Fluo-4 calcium fluorescence, FDSS. hit rate 2% among 4,000. fluorescence ratio F(max-min)/F0 at 10 µM;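 active = duplicate-averaged calcium fluorescence ratio at least three times the standard deviation of buffer wells, a nonspecific response in parental cells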
# HEK293 Ca counter: MrgX1 allosteric activator counter-screen hit in parental HEK293 cells; fluorescence ratio F(max-min)/F0 at 10 µM; hit rate 0.4% among 4,000; shares compounds with MrgX1 antag; parental HEK293 calcium flux, Fluo-4 fluorescence ratio; stronger effect = higher value;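 active = calcium fluorescence ratio, averaged over duplicates, at least 3 SD of the buffer-well ratio, meaning a nonspecific response in receptor-free cells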;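 also: untransfected parental HEK293 lacking MrgX1 used as counterscreen for MrgX1 allosteric activators; fluorescence change taken during the second addition on a kinetic imager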
# HEK293 Ca cntr2: MrgX1 activator counter-screen hit in parental HEK293 cells. shares compounds with MrgX1 antag. Fluo-4 calcium fluorescence (FDSS); stronger effect = higher value. fluorescence ratio F(max-min)/F0 at 10 µM. hit rate 8.7% among 4,000;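 active = calcium fluorescence ratio at least three times the spread of buffer wells, meaning a non-specific response in parental cells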
# Numbers without * were called inactive; i = inactive; x = no result given.
SMILES,RGS4 act,MrgX1 antag,RGS4 inh,MrgX1 agonist,MrgX1 allo act,MrgX1 allo conf,HEK293 Ca flux,HEK293 Ca counter,HEK293 Ca cntr2
Cc1cccc(NC(=S)NC(=O)/C=C/c2ccco2)n1,i,i,i,i,25.1*,4.6%*,i,i,i
O=C(O)c1cccc(N2C(=O)c3ccc4c5c(ccc(c35)C2=O)C(=O)N(c2cccc(C(=O)O)c2)C4=O)c1,i,i,i,i,6.99*,i,i,i,i
Cc1ccc(C)n1-n1c(C)nc2sc(-c3ccccc3)cc2c1=O,i,i,i,i,19.2*,i,i,i,i
O=c1[nH]c2cc3c(cc2cc1CN(Cc1ccccc1)Cc1nnnn1Cc1ccco1)OCCO3,i,x,i,x,x,x,x,x,x
O=C1Nc2ccccc2OCc2c1cccc2[N+](=O)[O-],i,i,i,i,i,x,x,x,x
Nc1nc(C(c2ccccc2)c2ccccc2)cs1,i,i,i,i,8.71*,i,i,i,i
NCCCC[C@H]1CN=C(N)N1CCc1cccc2ccccc12,i,i,i,i,33.3*,i,i,i,i
COc1ccccc1CNC(=O)C1CCC(CNc2c(N3CCC(C)CC3)c(=O)c2=O)CC1 (stereo not given),i,i,i,i,6.6*,i,i,i,i
Cc1nn2c(N3CCOCC3)cc(C(C)(C)C)nc2c1-c1ccc(Cl)cc1,i,x,i,x,x,x,x,x,x
CCn1c(=O)c2sccc2n(Cc2cc(C(=O)OC)ccc2OC)c1=O,i,i,i,i,i,x,x,x,x
CC1C(=O)N(Cc2ccccc2F)c2ccccc2N1C(=O)c1c(F)cccc1F (stereo not given),i,i,i,i,9*,i,i,i,i
CC1CCCC(NS(=O)(=O)c2cc3c(cc2Cl)NC(=O)CO3)C1C (stereo not given),i,i,i,i,21.4*,i,i,i,i
COc1ccc(-c2csc(Nc3ccccc3)n2)cc1,i,i,i,i,i,x,x,x,x
Cc1ccc(Nc2nc3ccccc3s2)c(C)c1,i,i,i,i,7.01*,i,i,i,i
CNc1nc(Sc2cccc(C(F)(F)F)c2)cc(C(F)(F)F)n1,i,i,i,i,10.3*,i,i,i,i
CN1CCN(C2CCCCC2NS(=O)(=O)c2ccc(Cl)cc2)CC1 (stereo not given),i,i,i,i,i,x,x,x,x
COc1cc2nc(Nc3ccc(C)c(Cl)c3)nc(N)c2cc1OC,i,i,i,i,i,x,x,x,x
COC(=O)C1(C)NC(c2ccc(O)cc2)C2C(=O)N(c3ccc(C)cc3)C(=O)C21 (stereo not given),i,i,i,i,i,x,x,x,x
CCCCNC(=O)CCn1nc(-c2ccc(C)cc2)c2ccccc2c1=O,i,i,i,i,i,x,x,x,x
CNc1nc(Sc2ccccc2)cc(C(F)(F)F)n1,i,i,i,i,21.5*,i,i,i,i
CNC(=O)COC(=O)c1cc2c(s1)CCCC2,i,i,i,i,12.1*,i,i,i,i
COc1ccc(/C=C2\CCC/C(=C\C=N\N(C)C)C2=O)cc1,i,i,i,i,i,x,x,x,x
COCCNC(=S)N1CCc2cc(OC)c(OC)cc2C1COc1ccc(C(C)C)cc1 (stereo not given),i,i,i,i,i,x,x,x,x
CCOc1cc(/C=C2/NC(=O)N(CC(=O)Nc3cccc(C)c3)C2=O)ccc1O,i,i,i,i,i,x,x,x,x
CCCCCCn1c(N2CCCC2)nc2c1c(=O)[nH]c(=O)n2C,i,i,i,i,11.9*,9.9%*,i,i,i
SMILES,RGS4 act,MrgX1 antag,RGS4 inh,MrgX1 agonist,MrgX1 allo act,MrgX1 allo conf,HEK293 Ca flux,HEK293 Ca counter,HEK293 Ca cntr2
Cc1cc(C)nc(-n2nc(C)c(Sc3ccc(F)cc3)c2N)n1,i,i,i,i,11.1*,i,i,i,i
CCOc1nc(Nc2ccc(OC)cc2)nc(OCC)n1,i,i,i,i,i,x,x,x,x
CCN1CCN(c2c(C=O)c(Cl)nc3ccc(OC)cc23)CC1,i,i,i,i,i,x,x,x,x
CC(=O)N1CCSc2ccc(S(=O)(=O)NCCc3ccc(C)cc3)cc21,i,i,i,i,6.87*,i,i,i,i
CC(C)(C)C(=O)CN1C2=NCCCN2c2ccccc21,i,i,i,i,i,x,x,x,x
COc1cc(C2NC(=O)NC(O)(C(F)(F)F)C2C(=O)c2ccc(Cl)cc2)ccc1O (stereo not given),x,i,x,i,i,x,x,x,x
CCc1cc2cc(C)ccc2nc1SCC(=O)N1CCN(C(=O)c2ccco2)CC1,x,i,x,i,11.1*,i,i,i,i
O=C(O)c1ccc2nc(-c3ccccc3)c(-c3ccccc3)nc2c1,i,i,i,i,i,x,x,x,x
O=C(N/N=C/c1ccc(OC2CSC2)cc1)c1ccccc1,i,i,i,i,i,x,x,x,x
CCC(C(=O)NCCN1CCOCC1)n1c2ccccc2c2nc(=O)cc(C)n21 (stereo not given),i,i,i,i,i,x,x,x,x
Cc1onc(-c2c(Cl)cccc2Cl)c1C(=O)NC1CCCCC1,i,i,i,i,i,x,x,x,x
CCN1C(=O)C(CC(=O)Nc2ccc(F)cc2)N(Cc2ccco2)C1=S (stereo not given),i,i,i,i,9.25*,i,i,i,i
O=C(NCCCn1ccnc1)/C(=C\c1ccccc1Cl)NC(=O)c1ccccc1,i,i,i,i,i,x,x,x,x
CCc1ccc(S(=O)(=O)NC(=S)NC2CCCCC2)cc1,i,i,i,i,15.7*,i,i,i,i
CC1CCN(C(=O)c2ccc3c(Cl)c4c(nc3c2)CCCC4)CC1,i,i,i,i,i,x,x,x,x
Cc1ccc(S(=O)(=O)c2nnn(-c3cccc(F)c3)c2N)cc1,i,i,i,i,8.85*,i,i,i,i
COc1ccc(S(=O)(=O)NC2CC3CCC2C3)cc1 (stereo not given),i,i,i,i,i,x,x,x,x

# Screens as filed in PubChem BioAssay.
